In article PMC11665275 (Organic & Biomolecular Chemistry, 2024):
Square brackets hold non-standard residues; d marks the D form. Ends that are not written are not given here. Orn = NCCC[C@H](N)C(=O)O; Dab = NCC[C@H](N)C(=O)O; Dap = NC[C@H](N)C(=O)O

Assay: Circular dichroism
Assay type: physicochemical
Conditions: CD, PBS pH 7.4 (aqueous), 200 μM peptide, 25 °C, from MRE at 222 nm
Summary of the method: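 Spectra taken at 25 °C in PBS (137 mM NaCl, 2.7 mM KCl, 10 mM Na2HPO4, 1.8 mM KH2PO4, pH 7.4) with 200 μM peptide in a 0.1 cm quartz cuvette. Scanned 195–260 nm at 5 nm min−1, 0.50 nm bandwidth, 16 s integration. A single scan was solvent-corrected and converted to MRE. Helicity was calculated using the number of residues in the potential helical region and an empirical end-effect correction.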

% Helicity in PBS (value in parentheses) [%] | Substance
0.9 | AMRL[Dab]KFF[Dab]DFILQRKK [5_2–9_2]
0.1 | AMRL[Orn]KFF[Dap]DFILQRKK [5_3–9_1]
